Source: ChEMBL document CHEMBL4340514, “(2S)-N-2-methoxy-2-phenylethyl-6,7-benzomorphan compound (2S-LP2): Discovery of a biased mu/delta opioid receptor agonist” (Eur J Med Chem, 2019)
pEC50, pKi: −log10 of the molar value. Calls of active or inactive are those of the source.

Key:
Mu-type opioid receptor [1] = target: T1, Mu-type opioid receptor (Homo sapiens, UniProt P35372); assay: Potency index, ratio of test compounds intrinsic activity to DADLE intrinsic activity for agonist activity at Rluc-tagged MOR receptor (unknown origin) expressed in human […] cells co-expressing RGFP-fused to Gbeta1; format: cell-based
How it was run: (§1)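 Enriched plasma membranes (3 µg protein) from SH-SY5Y cells stably co-expressing MOR-RLuc and Gβ1-RGFP, in DPBS. Membranes prepared by Dounce homogenisation in sucrose buffer and differential centrifugation. Coelenterazine 5 µM final; ligands in PBS-BSA 0.01% incubated 5 min at room temperature. Read-out is BRET ratio (510/460 nm). […] At least 5 experiments in duplicate.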

Homo sapiens = species: Homo sapiens; assay: Selectivity ratio of agonist activity at Rluc-tagged MOR receptor (unknown origin) expressed in human SH-5YSY cells co-expressing RGFP-fused to Gbeta1 assessed as increase in MOR/G beta1 protein interaction incubated for 5 mins in presence of coelenterazine by BRET assay over Agonist activity at Rluc-tagged DOR receptor (unknown origin) expressed in human […] cells co-expressing RGFP-fused to Gbeta1 assessed as increase in DOR/G beta1 protein interaction incubated for 5 mins in presence of coelenterazine by BRET assay; format: cell-based
Mu-type opioid receptor [2] = target: T1, Mu-type opioid receptor
Mu-type opioid receptor [3] = target: T1, Mu-type opioid receptor; assay: Potency index, ratio of test compounds EC50 to DADLE EC50 for agonist activity at Rluc-tagged MOR receptor (unknown origin) expressed in human […] cells co-expressing RGFP-fused to Gbeta1; format: cell-based; how it was run: as §1
[4] = target: T2, Delta-type opioid receptor (Homo sapiens, UniProt P41143); assay: Agonist activity at Rluc-tagged DOR receptor (unknown origin) expressed in human […] cells co-expressing RGFP-fused to Gbeta1 assessed as increase in DOR/G beta1 protein interaction incubated for 5 mins in presence of coelenterazine by BRET assay; format: cell-based
[5] = target: Kappa-type opioid receptor (Cavia porcellus, UniProt P41144); assay: Displacement of [3H]-U69,593 from KOR in guinea pig brain membranes incubated for 30 mins by liquid scintillation counting; format: cell membranes
How it was run: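 Guinea pig brain membranes (0.5 mg/mL) incubated 30 min at 30 °C with 1 nM [3H]-(+)-U69,593. Filtered and counted by liquid scintillation. Ki from nonlinear regression of a logistic fit. Three experiments in duplicate.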

Mu-type opioid receptor [6] = target: Mu-type opioid receptor (Rattus norvegicus, UniProt P33535); assay: Displacement of [3H]-DAMGO from MOR in rat brain membranes incubated for 45 mins by liquid scintillation counting; format: cell membranes
How it was run: (§2)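 Rat brain membranes in 50 mM Tris-HCl pH 7.4, incubated 45 min at 35 °C. MOR: 0.4 mg/mL protein with 1 nM [3H]-DAMGO. DOR: 0.5 mg/mL protein with 2 nM [3H]-DPDPE. Filtered and counted by liquid scintillation. Ki from nonlinear regression of a logistic fit. Three experiments in duplicate.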

Rattus norvegicus = species: Rattus norvegicus; assay: Selectivity ratio of Ki for DOR in rat brain membranes to Ki for MOR in rat brain membranes; format: cell membranes; how it was run: as §2
[7] = Toxicity in Swiss CB1 mouse assessed as sedation at 0.5 to 5.0 mg/kg, ip after 30 to 180 mins; format: organism-based; conditions: in vivo
Mus musculus [8] = assay: Antinociceptive activity in ip dosed Swiss CB1 mouse after 30 to 180 mins by radiant heat tail-flick method; format: functional
How it was run: (§3)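 Male Swiss CB1 mice (25-30 g), habituated the day before. Radiant heat tail-flick: infrared source aimed at the lower third of the tail at 25 ± 1 °C. Baseline 3-5 s, mean of three readings 5 min apart; 20 s cutoff. Compounds in saline with DMSO (5%), given i.p. Latencies read at 30-180 min. […] Groups of 6-8 mice.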

[9] = target: Delta-type opioid receptor (Rattus norvegicus, UniProt P33533); assay: Displacement of [3H]DPDPE from DOR in rat brain membranes incubated for 45 mins by liquid scintillation counting; format: cell membranes; how it was run: as §2
[10] = Toxicity in Swiss CB1 mouse assessed as locomotor activity at 0.5 to 5.0 mg/kg, ip after 30 to 180 mins; format: organism-based; conditions: in vivo
Mus musculus [11] = assay: Antinociceptive activity in ip dosed Swiss CB1 mouse after 60 to 180 mins by radiant heat tail-flick method; format: functional, organism-based; how it was run: as §3
[12] = Selectivity ratio of Ki for KOR in guinea pig brain membranes to Ki for MOR in rat brain membranes; format: cell membranes
Mu-type opioid receptor [13] = target: T1, Mu-type opioid receptor; assay: Potency index, ratio of test compounds EC50 to DADLE EC50 for agonist activity at Rluc-tagged MOR receptor (unknown origin) expressed in human […] cells co-expressing RGFP-fused to beta-arrestin-2; format: cell-based
How it was run: (§4)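 Whole SH-SY5Y cells stably co-expressing MOR-RLuc and β-arrestin 2-RGFP, plated 24 h before at 100,000 cells/well, in PBS with 0.5 mM MgCl2 and 0.9 mM CaCl2. Coelenterazine 5 µM final, added 15 min before reading; ligands incubated 5 min at room temperature. Read-out is BRET ratio (510/460 nm).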

Mu-type opioid receptor [14] = target: T1, Mu-type opioid receptor; assay: Potency index, ratio of test compounds pEC50 to DADLE pEC50 for agonist activity at Rluc-tagged MOR receptor (unknown origin) expressed in human […] cells co-expressing RGFP-fused to beta-arrestin-2; format: cell-based
Mu-type opioid receptor [15] = target: T1, Mu-type opioid receptor; assay: Potency index, ratio of test compounds pEC50 to DADLE pEC50 for agonist activity at Rluc-tagged MOR receptor (unknown origin) expressed in human […] cells co-expressing RGFP-fused to Gbeta1; format: cell-based
[16] = target: T2, Delta-type opioid receptor; assay: Agonist activity at Rluc-tagged DOR receptor (unknown origin) expressed in human […] cells co-expressing RGFP-fused to beta-arrestin-2 assessed as increase in DOR/beta-arrestin-2 protein interaction incubated for 5 mins in presence of coelenterazine by BRET assay; format: cell-based
Mu-type opioid receptor [17] = target: T1, Mu-type opioid receptor; remark: listed apart in the source
Mu-type opioid receptor [18] = target: T1, Mu-type opioid receptor; assay: Bias factor, change in deltalog(Tau/KA) for agonist activity at Rluc-tagged MOR receptor (unknown origin) expressed in human […] cells co-expressing RGFP-fused to Gbeta1 assessed as increase in MOR/G beta1 protein interaction incubated for 5 mins in presence of coelenterazine by BRET assay to deltalog(Tau/KA) for agonist activity at Rluc-tagged MOR receptor (unknown origin) expressed in human […] cells co-expressing RGFP-fused to MOR/beta-arrestin-2 assessed as increase in beta-arrestin-2 protein interaction incubated for 5 mins in presence of coelenterazine by BRET assay; format: cell-based
Mu-type opioid receptor [19] = target: T1, Mu-type opioid receptor; assay: Potency index, ratio of test compounds intrinsic activity to DADLE intrinsic activity for agonist activity at Rluc-tagged MOR receptor (unknown origin) expressed in human […] cells co-expressing RGFP-fused to beta-arrestin-2; format: cell-based; how it was run: as §4
[20] = Toxicity in Swiss CB1 mouse assessed as sedation at 0.5 to 3.0 mg/kg, ip after 30 to 180 mins; format: organism-based; conditions: in vivo
[21] = Toxicity in Swiss CB1 mouse assessed as locomotor activity at 0.5 to 3.0 mg/kg, ip after 30 to 180 mins; format: organism-based; conditions: in vivo

T1 sequence (P35372 whole entry, the tested form may be a part): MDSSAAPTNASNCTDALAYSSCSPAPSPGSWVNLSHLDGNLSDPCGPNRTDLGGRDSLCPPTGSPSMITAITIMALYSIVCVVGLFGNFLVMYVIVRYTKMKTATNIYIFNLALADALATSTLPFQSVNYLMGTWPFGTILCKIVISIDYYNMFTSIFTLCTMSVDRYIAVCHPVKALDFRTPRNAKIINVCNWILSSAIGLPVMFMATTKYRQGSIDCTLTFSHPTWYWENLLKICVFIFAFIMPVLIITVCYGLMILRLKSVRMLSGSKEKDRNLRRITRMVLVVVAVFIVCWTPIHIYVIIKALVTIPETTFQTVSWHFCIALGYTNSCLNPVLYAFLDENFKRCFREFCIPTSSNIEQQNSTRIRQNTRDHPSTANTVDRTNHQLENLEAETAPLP
T2 sequence (P41143 whole entry, the tested form may be a part): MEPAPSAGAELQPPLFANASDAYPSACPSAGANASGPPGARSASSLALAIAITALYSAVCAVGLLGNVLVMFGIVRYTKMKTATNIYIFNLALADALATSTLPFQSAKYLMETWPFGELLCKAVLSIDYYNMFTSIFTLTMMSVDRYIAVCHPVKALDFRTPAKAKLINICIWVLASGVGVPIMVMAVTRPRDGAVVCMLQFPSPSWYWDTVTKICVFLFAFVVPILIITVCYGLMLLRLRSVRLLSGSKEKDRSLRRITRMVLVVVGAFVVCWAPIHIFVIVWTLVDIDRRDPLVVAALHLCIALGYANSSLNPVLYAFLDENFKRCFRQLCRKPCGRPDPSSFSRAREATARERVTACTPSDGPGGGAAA
Sequence of Kappa-type opioid receptor (P41144 whole entry): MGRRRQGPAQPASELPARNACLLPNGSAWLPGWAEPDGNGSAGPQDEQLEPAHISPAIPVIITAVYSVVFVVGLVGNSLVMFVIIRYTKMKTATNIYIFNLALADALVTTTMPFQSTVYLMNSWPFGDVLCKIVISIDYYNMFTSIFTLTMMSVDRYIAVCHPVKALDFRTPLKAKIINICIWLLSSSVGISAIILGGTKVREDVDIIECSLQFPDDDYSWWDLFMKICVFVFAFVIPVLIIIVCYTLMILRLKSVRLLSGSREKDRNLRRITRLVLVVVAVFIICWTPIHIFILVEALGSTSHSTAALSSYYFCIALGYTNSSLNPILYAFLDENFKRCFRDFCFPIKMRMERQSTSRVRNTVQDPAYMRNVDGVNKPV
Sequence of Mu-type opioid receptor (Rattus norvegicus, UniProt P33535) (P33535 whole entry): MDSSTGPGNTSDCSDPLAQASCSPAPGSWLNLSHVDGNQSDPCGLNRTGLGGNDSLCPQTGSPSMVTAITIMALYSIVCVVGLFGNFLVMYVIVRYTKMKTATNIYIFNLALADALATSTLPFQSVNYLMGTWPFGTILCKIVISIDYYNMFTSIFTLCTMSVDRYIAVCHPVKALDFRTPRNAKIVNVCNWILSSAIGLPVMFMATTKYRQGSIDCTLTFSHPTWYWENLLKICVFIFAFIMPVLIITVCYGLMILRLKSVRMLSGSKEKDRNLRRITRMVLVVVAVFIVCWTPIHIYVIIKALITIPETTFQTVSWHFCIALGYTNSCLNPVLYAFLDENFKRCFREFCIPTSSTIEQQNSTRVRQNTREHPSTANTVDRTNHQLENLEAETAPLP
Sequence of Delta-type opioid receptor (Rattus norvegicus, UniProt P33533) (P33533 whole entry): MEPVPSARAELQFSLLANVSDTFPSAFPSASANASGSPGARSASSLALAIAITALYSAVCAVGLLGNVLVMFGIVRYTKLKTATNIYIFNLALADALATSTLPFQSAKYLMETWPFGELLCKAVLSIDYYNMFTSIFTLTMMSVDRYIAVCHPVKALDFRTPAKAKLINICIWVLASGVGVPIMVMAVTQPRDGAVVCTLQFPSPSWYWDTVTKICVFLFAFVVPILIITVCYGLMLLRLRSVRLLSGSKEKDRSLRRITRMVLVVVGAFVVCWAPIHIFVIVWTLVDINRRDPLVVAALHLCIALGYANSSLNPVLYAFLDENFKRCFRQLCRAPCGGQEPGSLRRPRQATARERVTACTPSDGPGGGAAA

## C[C@H]1[C@H]2Cc3ccc(O)cc3[C@]1(C)CCN2C[C@H](O)c1ccccc1
Mu-type opioid receptor [1]
  Ratio: 0.82
Homo sapiens
  Ratio: 0.4
Mu-type opioid receptor [2]
  pEC50: 7.65
Mu-type opioid receptor [3]
  Ratio: 0.19
[4]
  pEC50: 7.23

## CO[C@@H](CN1CC[C@@]2(C)c3cc(O)ccc3C[C@@H]1[C@@H]2C)c1ccccc1
[5]
  pKi: 6.63
Mu-type opioid receptor [6]
  pKi: 7.91
Rattus norvegicus
  Ratio Ki: 12.3
[7]
  Activity: Non-Toxic
Mus musculus [8]
  ED50: 1.8 mg/kg
[9]
  pKi: 6.82
[10]
  Activity: Non-Toxic
Mus musculus [11]
  Activity: Active
[12]
  Ratio Ki: 19.2

## C[C@H]1[C@H]2Cc3ccc(O)cc3[C@]1(C)CCN2C[C@@H](O)c1ccccc1
Mu-type opioid receptor [1]
  Ratio: 0.87
Homo sapiens
  Ratio: 0.46
Mu-type opioid receptor [2]
  pEC50: 8.18
Mu-type opioid receptor [3]
  Ratio: 0.06
[4]
  pEC50: 7.84

## COC(CN1CC[C@@]2(C)c3cc(O)ccc3C[C@@H]1[C@@H]2C)c1ccccc1 (some centres undefined)
Mu-type opioid receptor [13]
  Ratio: 0.2
Mu-type opioid receptor [14]
  Ratio: 5
Mu-type opioid receptor [15]
  Ratio: 10
Mu-type opioid receptor [1]
  Ratio: 0.92
[16]
  pEC50: 5.65
Mu-type opioid receptor [2]
  pEC50: 7.90
Mu-type opioid receptor [3]
  Ratio: 0.1
Mu-type opioid receptor [17]
  pEC50: 6.56
[4]
  pEC50: 7.02
Mu-type opioid receptor [18]
  fold change (FC): 0.57
Mu-type opioid receptor [19]
  Ratio: 0.71

## CO[C@H](CN1CC[C@@]2(C)c3cc(O)ccc3C[C@@H]1[C@@H]2C)c1ccccc1
Mu-type opioid receptor [13]
  Ratio: 0.11
Mu-type opioid receptor [14]
  Ratio: 9
Mu-type opioid receptor [15]
  Ratio: 30
[20]
  Activity: Non-Toxic
Mu-type opioid receptor [1]
  Ratio: 0.93
[16]
  pEC50: 5.73
[5]
  pKi: 7.58
Mu-type opioid receptor [6]
  pKi: 9.30
Mu-type opioid receptor [2]
  pEC50: 8.33
Rattus norvegicus
  Ratio Ki: 5.18
Mu-type opioid receptor [3]
  Ratio: 0.04
Mus musculus [8]
  ED50: 0.6 mg/kg
[9]
  pKi: 8.59
Mu-type opioid receptor [17]
  pEC50: 6.82
[21]
  Activity: Non-Toxic
[4]
  pEC50: 7.49
Mu-type opioid receptor [18]
  fold change (FC): 0.82
[12]
  Ratio Ki: 53
Mu-type opioid receptor [19]
  Ratio: 0.72
